Test [1] has as its target T1, Acetylcholine receptor; alpha1/beta1/delta/gamma (Homo sapiens, UniProt P02708+P07510+P11230+Q07001). The experiment in a line: Antagonist activity at human muscle-type nAChR (embryonic muscle) expressed in TE671 cells; (end value). It counts as functional, cell-based, TE-671. The procedure, abridged:
(§1)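 Whole-cell patch clamp of TE671 cells (embryonic muscle-type nAChR) at 17-23 °C. Pipette: 140 mM CsCl, 1 mM CaCl2, 11 mM EDTA, 5 mM HEPES pH 7.2. Compound co-applied with 10 µM acetylcholine as 1-s pulses ≥30 s apart; IC50 from peak and end currents.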

The target in test [2] is T1, Acetylcholine receptor; alpha1/beta1/delta/gamma. Briefly: Antagonist activity at human muscle-type nAChR (embryonic muscle) expressed in TE671 cells; (peak value). It counts as functional, cell-based, TE-671. The method in brief:
as §1

Test [3] in a line: Tested for antagonist activity on non-NMDAR expressed in Xenopus Oocytes from rat brain mRNA. Format: functional, cell-based. The procedure, abridged:
(§2)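 Xenopus laevis oocytes injected with rat brain RNA, kept at 18 °C ≥3 days, voltage-clamped at -80 mV. Bath saline: 120 mM NaCl, 2 mM KCl, 1.8 mM CaCl2, 10 mM HEPES pH 7.5. 100 µM kainic acid perfused 120 s, antagonist co-applied 40-80 s. IC50 from decrease of kainate-evoked current.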

Test [4] can be described thus: Tested for antagonist activity on non-NMDAR (expressed in Xenopus Oocytes) from rat brain mRNA. It counts as functional, cell-based. The method in brief: as §2

In general, IC50 refers to the concentration that inhibits the measured activity by half.

T1 sequence (P02708 whole entry): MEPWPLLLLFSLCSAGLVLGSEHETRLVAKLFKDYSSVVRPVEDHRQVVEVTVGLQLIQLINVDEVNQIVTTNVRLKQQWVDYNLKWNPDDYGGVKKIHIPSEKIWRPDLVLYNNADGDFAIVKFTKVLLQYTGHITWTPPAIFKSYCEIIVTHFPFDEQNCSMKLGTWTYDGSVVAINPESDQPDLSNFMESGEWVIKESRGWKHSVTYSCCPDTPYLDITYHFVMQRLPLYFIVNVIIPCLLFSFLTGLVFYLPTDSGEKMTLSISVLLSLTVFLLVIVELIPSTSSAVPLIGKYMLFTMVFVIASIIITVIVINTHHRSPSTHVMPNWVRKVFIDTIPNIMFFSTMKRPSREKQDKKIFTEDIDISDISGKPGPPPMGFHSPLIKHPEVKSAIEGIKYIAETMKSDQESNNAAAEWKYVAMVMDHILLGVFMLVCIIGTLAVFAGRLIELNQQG
T1 sequence (P07510 whole entry): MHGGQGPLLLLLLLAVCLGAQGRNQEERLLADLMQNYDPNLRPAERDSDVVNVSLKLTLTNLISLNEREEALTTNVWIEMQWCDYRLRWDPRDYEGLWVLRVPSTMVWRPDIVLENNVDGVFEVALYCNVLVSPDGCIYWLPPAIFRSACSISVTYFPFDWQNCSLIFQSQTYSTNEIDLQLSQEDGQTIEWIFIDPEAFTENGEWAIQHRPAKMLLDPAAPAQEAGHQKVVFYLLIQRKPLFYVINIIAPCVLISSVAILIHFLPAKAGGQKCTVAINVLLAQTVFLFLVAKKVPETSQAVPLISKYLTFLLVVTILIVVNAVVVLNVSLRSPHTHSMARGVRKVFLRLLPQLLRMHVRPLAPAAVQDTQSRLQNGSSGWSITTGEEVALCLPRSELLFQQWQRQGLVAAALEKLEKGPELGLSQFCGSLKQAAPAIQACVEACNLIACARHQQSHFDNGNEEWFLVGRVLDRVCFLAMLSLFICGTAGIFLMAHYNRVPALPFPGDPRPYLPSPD
T1 sequence (P11230 whole entry): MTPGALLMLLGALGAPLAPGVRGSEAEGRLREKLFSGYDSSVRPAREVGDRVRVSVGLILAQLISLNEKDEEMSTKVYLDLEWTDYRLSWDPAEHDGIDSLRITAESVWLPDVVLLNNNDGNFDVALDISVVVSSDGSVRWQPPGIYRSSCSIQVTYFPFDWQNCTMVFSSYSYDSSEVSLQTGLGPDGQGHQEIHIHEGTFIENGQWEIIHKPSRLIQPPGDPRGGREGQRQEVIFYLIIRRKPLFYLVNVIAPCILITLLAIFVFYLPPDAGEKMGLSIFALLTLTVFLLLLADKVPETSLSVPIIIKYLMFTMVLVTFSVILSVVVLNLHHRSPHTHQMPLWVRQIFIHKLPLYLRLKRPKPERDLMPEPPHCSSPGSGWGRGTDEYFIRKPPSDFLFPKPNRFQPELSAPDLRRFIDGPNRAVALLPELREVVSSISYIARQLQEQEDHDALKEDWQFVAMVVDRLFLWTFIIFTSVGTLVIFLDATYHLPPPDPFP
T1 sequence (Q07001 whole entry): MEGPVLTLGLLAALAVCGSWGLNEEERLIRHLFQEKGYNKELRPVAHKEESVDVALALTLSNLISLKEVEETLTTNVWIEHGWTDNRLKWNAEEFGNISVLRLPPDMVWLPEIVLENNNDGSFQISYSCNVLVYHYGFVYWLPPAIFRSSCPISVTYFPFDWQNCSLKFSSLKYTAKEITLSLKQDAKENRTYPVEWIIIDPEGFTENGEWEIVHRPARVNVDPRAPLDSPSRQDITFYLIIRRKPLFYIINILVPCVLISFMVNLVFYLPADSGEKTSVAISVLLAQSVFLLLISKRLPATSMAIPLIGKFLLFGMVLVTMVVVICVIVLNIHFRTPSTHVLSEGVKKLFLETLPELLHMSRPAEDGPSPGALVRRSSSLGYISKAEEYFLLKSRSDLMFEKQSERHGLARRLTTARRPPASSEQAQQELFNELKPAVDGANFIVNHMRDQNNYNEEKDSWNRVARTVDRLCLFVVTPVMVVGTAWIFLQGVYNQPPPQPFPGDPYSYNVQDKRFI

As to `NCCCNCCCCNCCCNC(=O)[C@H](Cc1ccc(O)cc1)NC(=O)Cc1ccccc1`, the IC50 in test [1] is 22.3 µM; in test [2], 249 µM; in test [3], 0.015 µM.
For `NCCCNCCCCNCCCNC(=O)[C@H](Cc1ccc(O)cc1)NC(=O)CC1CCCCC1`, in that order: 13.2 µM, 86.9 µM and 0.18 µM.
Turning to `NCCCOCCCCOCCCNC(=O)[C@H](Cc1ccc(O)cc1)NC(=O)Cc1ccccc1`, the IC50 is 12.6 µM in test [1] and 35 µM in test [2].
For `NCCCOCCCCOCCCNC(=O)[C@H](Cc1ccc(O)cc1)NC(=O)CC1CCCCC1`, in that order: 5.69 µM and 25.9 µM.
Taken in the same sequence, the figures for `NCCCCCCCCCCCCNC(=O)[C@H](Cc1ccc(O)cc1)NC(=O)CC1CCCCC1` were 151 µM and more than 1000 µM.
With `NCCCCCCCCCCCCNC(=O)[C@H](Cc1ccc(O)cc1)NC(=O)Cc1ccccc1`, the concentration for half-maximal inhibition (IC50) was determined as 17.2 µM in test [1] and 388 µM in test [2].
Taken in the same sequence, the figures for `NCCCNCCCCNCCCNC(=O)[C@H](Cc1cccc(O)c1)NC(=O)Cc1ccccc1` were 10.1 µM and 98.2 µM.
Consider `NCCCCCCCCCCCCNC(=O)[C@H](Cc1cccc(O)c1)NC(=O)Cc1ccccc1`, for which the IC50 in test [1] is 8.05 µM; in test [2], 105 µM.
Taken in the same sequence, the figures for `NCCCOCCCCOCCCNC(=O)[C@H](Cc1cccc(O)c1)NC(=O)Cc1ccccc1` were 25.3 µM and 50.9 µM.
In the case of `CCCC(=O)N[C@@H](Cc1ccc(O)cc1)C(=O)NCCCOCCCCOCCCN`, the IC50 in test [1] was 10.9 µM; in test [4], more than 100 µM; in test [2], 72.7 µM.
Take `CCCC(=O)N[C@@H](Cc1ccc(O)cc1)C(=O)NCCCCCCCCCCCCN`: the IC50 was 0.79 µM in test [1], more than 100 µM in test [4] and 15.1 µM in test [2].
Take `CCCC(=O)N[C@@H](Cc1cccc(O)c1)C(=O)NCCCOCCCCOCCCN`: the results for the IC50 in test [1] and in test [2] were 42.6 µM and 110 µM, respectively.
For `NCCCNCCCCNCCCNC(=O)[C@H](Cc1cccc(O)c1)NC(=O)CC1CCCCC1`, the IC50 in test [1] came to 5.33 µM; in test [2] it was 59.8 µM.
For the molecule `NCCCOCCCCOCCCNC(=O)[C@H](Cc1cccc(O)c1)NC(=O)CC1CCCCC1`, the IC50 was 4.47 µM in test [1] and 30.7 µM in test [2].
In the case of `CCCC(=O)N[C@@H](Cc1cccc(O)c1)C(=O)NCCCCCCCCCCCCN`, the results for the IC50 in test [1] and in test [2] were 2.43 µM and 104 µM, respectively.
Taken in the same sequence, the figures for `CCCC(=O)N[C@@H](Cc1cccc(O)c1)C(=O)NCCCNCCCCNCCCN` were 117 µM and more than 1000 µM.
On to `CCCC(=O)N[C@@H](Cc1ccc(O)cc1)C(=O)NCCCNCCCCNCCCN` [PHILANTHOTOXIN 343], for which the IC50 amounted to 11.8 µM in test [1], 0.75 µM in test [4] and 56.7 µM in test [2].
